SENP8 block-1 = inhibitors of human SENP8 protease; Q96LD8; purified SENP8, Z-RLRGG-aminoluciferin cleavage, luminescence; inhibition, % at 10 µM; 330,000 compounds, 1.2% hits; in the data active means inhibition above about 50%
SENP1 FRET inh = blocks the human SENP1 SUMO protease catalytic domain; recombinant SENP1 catalytic domain, CyPet-SUMO1-YPet FRET cleavage; 360,000 compounds, 0.21% hits; inhibition, % at 10 µM; Q9P0U3;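 active means inhibition at least 30% at 10 µM, raw YFP signal under a set limit, fluorescence ratio 0.5 to 1.5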;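 further: 0% = enzyme with DMSO and 100% = no enzyme wells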
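Test system: recombinant human SENP1 catalytic domain, His6-tagged / Medium: pH 8 Tris buffer with EDTA, NaCl, BME, BSA, NP40, catalase / Also added: SUMO1 FRET substrate flanked by Cypet and Ypet, 25 nM / Times: 50 min reaction at room temperature / Signal: FRET, CFP and YFP emission / Control set: no-enzyme low control and enzyme-plus-DMSO high control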
SENP6 inh = inhibitors of human SENP6 protease; AID 2599; inhibition, % at 10 µM; 330,000 compounds, 1.8% hits; Q9GZR1; Recombinant SENP6 catalytic domain, aminoluciferin luminescence;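 active means inhibition above about 50% at the single tested dose, limit read from the data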;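 further: plate controls were DMSO wells with enzyme for no effect and DMSO wells lacking enzyme for full effect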
Target sequence (Q9GZR1 628-1112 limits assumed): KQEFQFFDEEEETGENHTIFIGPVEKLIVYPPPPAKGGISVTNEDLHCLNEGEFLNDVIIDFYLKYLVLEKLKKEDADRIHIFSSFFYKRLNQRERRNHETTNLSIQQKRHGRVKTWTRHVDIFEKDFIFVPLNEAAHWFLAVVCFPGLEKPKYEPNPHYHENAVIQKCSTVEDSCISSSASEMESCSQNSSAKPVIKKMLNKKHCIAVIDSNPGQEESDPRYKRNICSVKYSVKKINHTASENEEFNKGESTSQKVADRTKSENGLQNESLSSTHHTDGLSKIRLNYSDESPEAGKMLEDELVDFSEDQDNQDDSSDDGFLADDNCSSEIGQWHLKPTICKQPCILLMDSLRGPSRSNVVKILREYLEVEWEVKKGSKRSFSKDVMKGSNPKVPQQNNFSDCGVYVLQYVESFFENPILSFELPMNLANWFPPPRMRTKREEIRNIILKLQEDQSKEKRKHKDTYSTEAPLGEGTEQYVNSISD
HSP90 inh = inhibitors of HSP90 luciferase refolding in rabbit reticulocyte lysate; luciferase refolding luminescence, 3 h; inhibition, % at 5.6 µM; 290,000 compounds, 0.91% hits; AID 1789;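 active means inhibition above the screen-wide mean plus 3 SD, computed separately per campaign, cut at about 16% in these data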;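 further: 0% = DMSO wells and 100% = 60 µM geldanamycin wells; inhibitors lower the luminescence because luciferase stays unfolded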
SENP8 block-2 = blocks human SENP8 cleavage of Nedd8 substrate; Q96LD8; recombinant SENP8, Nedd8 substrate fluorescence; inhibition, % at 20 µM; 360,000 compounds, 0.64% hits; AID 602440; in the data active means inhibition mostly above about 40%, no sharp cut-off; inactive means mostly below about 27%
SENP7 inh = inhibitors of human SENP7 protease. inhibition, % at 5 µM. AID 434973. Q9BQF6. 330,000 compounds, 1.5% hits. recombinant SENP7, Z-RLRGG-aminoluciferin luminescence, 40 min;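 active means inhibition above about 50% at the single test dose, limit read from the data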;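 further: plate controls were DMSO with enzyme for no effect and no enzyme buffer wells for full effect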
SENP8 confirm = human SENP8 inhibition, confirmed | inhibition, % at 12.5 µM | Recombinant SENP8, Z-RLRGG-aminoluciferin luminescence, 60 min | 6,200 compounds, 40% hits | shares compounds with SENP7 inh | AID 488912;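 active means mean inhibition across replicates above about 50%, limit read from the data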
SENP6 conf = human SENP6 inhibition, confirmed; recombinant SENP6, Z-RLRGG-aminoluciferin luminescence; 6,200 compounds, 58% hits; inhibition, % at 12.5 µM; shares compounds with SENP7 inh
SENP7 confirm = human SENP7 inhibition, confirmed; shares compounds with SENP7 inh; recombinant SENP7, Z-RLRGG-aminoluciferin luminescence, 40 min; inhibition, % at 12.5 µM; 6,200 compounds, 69% hits; AID 488917
Casp3 SENP sel = selectivity test for SENP inhibitors: human caspase-3 inhibition. shares compounds with SENP7 inh. purified caspase-3, Z-DEVD-aminoluciferin luminescence, 60 min. inhibition, % at 12.5 µM. 6,200 compounds, 60% hits. AID 488918;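 active means mean inhibition above about 50%, limit read from the data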;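 further: plate controls were enzyme with DMSO for no effect and wells without caspase-3 for full effect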
Target sequence (P42574 28-227 limits assumed): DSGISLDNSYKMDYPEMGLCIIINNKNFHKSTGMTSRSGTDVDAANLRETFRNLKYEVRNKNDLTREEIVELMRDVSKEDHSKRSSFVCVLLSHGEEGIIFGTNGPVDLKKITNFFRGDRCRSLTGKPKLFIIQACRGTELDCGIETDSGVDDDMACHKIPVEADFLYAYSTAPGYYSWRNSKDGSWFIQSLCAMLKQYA
SENP luc ctr = counter-screen for SENP inhibitors: luminescence interference; 6,200 compounds, 39% hits; inhibition, % at 12.5 µM; Pre-incubated SENP8/Z-RLRGG-aminoluciferin, luciferase luminescence interference; shares compounds with SENP7 inh; AID 488919;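 active means mean inhibition above about 50% when retested at one dose, limit read from the data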;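 further: plate controls were DMSO wells with completed reaction for no effect and substrate without enzyme for full effect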
The depositor's hits bear a star. Rows were chosen to be rich in hits. Some 2.9% of all compounds tested hit in one or more screens of this group.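 How the source made its calls, unless noted: active means mean inhibition above about 50% in the one-dose retest (limit read from the data); inactive means the rest.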

For COCCCNC(=O)c1c(N)n(-c2ccccc2)c2nc3ccccc3nc12 the results were SENP8 block-1 15, SENP1 FRET inh -33, SENP6 inh 38, HSP90 inh 1, SENP8 block-2 -409 and SENP7 inh 12.
`Nc1ccc2nc(-c3ccc(Cl)cc3)[nH]c2c1` gave SENP8 block-1 66*, SENP1 FRET inh -100, SENP6 inh 75*, SENP8 block-2 -433, SENP7 inh 63*, SENP8 confirm 80*, SENP6 conf 81*, SENP7 confirm 54*, Casp3 SENP sel 45 and SENP luc ctr 81*.
Screening CC(/C=C1\SC(=S)N(NS(=O)(=O)c2ccc(C)cc2)C1=O)=C\c1ccccc1 returned SENP8 block-1 84*, SENP1 FRET inh 7, SENP6 inh -13, HSP90 inh -4, SENP8 block-2 38, SENP7 inh 13, SENP8 confirm -9, SENP6 conf 84*, SENP7 confirm 11, Casp3 SENP sel 23 and SENP luc ctr 7.
Screening CNc1cc(-c2cccc(N(C)C)c2)ncn1 returned SENP1 FRET inh -2 and SENP8 block-2 inactive.
`COc1ccccc1-c1noc(-c2ccncc2)n1` gave SENP8 block-1 23, SENP1 FRET inh 1, SENP6 inh 53*, HSP90 inh -2, SENP8 block-2 18, SENP7 inh 51*, SENP8 confirm 42, SENP6 conf 41, SENP7 confirm 77*, Casp3 SENP sel 76* and SENP luc ctr 52*.
Screening CC(C)n1c(-c2ccc(N(C)C)cc2)nc2ccccc21 returned SENP8 block-1 6, SENP1 FRET inh 1, SENP6 inh 10, HSP90 inh 9, SENP8 block-2 -493 and SENP7 inh -10.
For Cc1csc2nc(CSc3nc4ccccc4o3)c(Br)n12 the results were SENP8 block-1 16, SENP1 FRET inh -17, SENP6 inh 56*, HSP90 inh 0, SENP8 block-2 14, SENP7 inh -1, SENP8 confirm 29, SENP6 conf 30, SENP7 confirm 55*, Casp3 SENP sel 20 and SENP luc ctr 12.
`COc1cc(F)ccc1-c1cc(C(=O)Nc2cc(OC)c(OC)c(OC)c2)[nH]n1` gave SENP1 FRET inh 0 and SENP8 block-2 13.
`CCOC(=O)N=Nc1c(O)n(CC(=O)OC)c2ccccc12` gave SENP8 block-1 -2, SENP1 FRET inh 0, SENP6 inh 2, HSP90 inh 3, SENP8 block-2 20 and SENP7 inh -5.
Screening C/C(=N\NC(=O)c1cc(Br)ccc1O)c1ccccn1 returned SENP8 block-1 78*, SENP1 FRET inh 0, SENP6 inh 87*, HSP90 inh -5, SENP8 block-2 -88, SENP7 inh 56*, SENP8 confirm 41, SENP6 conf 85*, SENP7 confirm 84*, Casp3 SENP sel 91* and SENP luc ctr 29.
Screening O=S(=O)(O)c1ccc(N=NNc2ccc(Br)cc2)cc1 returned SENP8 block-1 90*, SENP1 FRET inh 0, SENP6 inh 89*, HSP90 inh -2, SENP8 block-2 30, SENP7 inh 90*, SENP8 confirm 91*, SENP6 conf 91*, SENP7 confirm 99*, Casp3 SENP sel 85* and SENP luc ctr 93*.
Screening O=C(COC(=O)/C=C/c1ccccc1)NC1CCCCC1 returned SENP8 block-1 -13, SENP1 FRET inh 2, SENP6 inh -22, SENP8 block-2 -1 and SENP7 inh -10.
For c1ccc(-c2nc3ccccc3[nH]2)cc1 the results were SENP8 block-1 71*, SENP1 FRET inh -1, SENP6 inh 76*, HSP90 inh -4, SENP8 block-2 -12, SENP7 inh 76*, SENP8 confirm 73*, SENP6 conf 66*, SENP7 confirm 90*, Casp3 SENP sel 84* and SENP luc ctr 69*.
For CCOC(=O)c1cc2c(=O)c3ccccc3oc2nc1C the results were SENP8 block-1 44, SENP1 FRET inh 4, SENP6 inh 58*, HSP90 inh 4, SENP8 block-2 7, SENP7 inh 58*, SENP8 confirm 42, SENP6 conf 43, SENP7 confirm 67*, Casp3 SENP sel 74* and SENP luc ctr 19.
`COc1cccc(NC(=O)Nc2ccc3c(c2)nc(C)n3C)c1` gave SENP8 block-1 78*, SENP1 FRET inh 0, SENP6 inh 91*, HSP90 inh 8, SENP8 block-2 8, SENP7 inh 90*, SENP8 confirm 86*, SENP6 conf 85*, SENP7 confirm 98*, Casp3 SENP sel 94* and SENP luc ctr 86*.
For COc1ccc(CN2CCC2(C)C(=O)Nc2cnc3ccccc3c2)c2ccccc12 (stereo not drawn) the results were SENP1 FRET inh -2 and SENP8 block-2 8.
Screening Cc1cc(F)ccc1S(=O)(=O)N1CCCOC1CNC(=O)C(=O)NCCc1ccccc1 (stereo not drawn) returned SENP8 block-1 2, SENP1 FRET inh -1, SENP6 inh 2, HSP90 inh -3, SENP8 block-2 8 and SENP7 inh -1.
Screening CCc1nn(CC(=O)NCCC2=CCCCC2)c(=O)c2cc3cc(F)ccc3n12 returned SENP8 block-1 -2, SENP1 FRET inh 1, SENP6 inh -13, HSP90 inh -2, SENP8 block-2 -51 and SENP7 inh -7.
COc1ccc(CCN2CCCC(CN(C)C(=O)c3ccoc3)C2)cc1 (stereo not drawn) was read as SENP8 block-1 4, SENP1 FRET inh -2, SENP6 inh 3, HSP90 inh -1, SENP8 block-2 8 and SENP7 inh -1.
`Cc1cccc(N2CCN(C(=O)c3cccc(S(=O)(=O)N4CCOCC4)c3)CC2)c1C` gave SENP8 block-1 -2, SENP1 FRET inh 0, SENP6 inh -8, SENP8 block-2 18 and SENP7 inh -7.
O=C1c2ccccc2C(=O)C1c1ccc(Cl)cc1 was read as SENP8 block-1 77*, SENP1 FRET inh 2, SENP6 inh 82*, HSP90 inh 1, SENP8 block-2 11, SENP7 inh 0, SENP8 confirm 89*, SENP6 conf 92*, SENP7 confirm 99*, Casp3 SENP sel 89* and SENP luc ctr 88*.
